The list is not random: actives were taken first. Their share in the collection is about 4.3%.
TAAR1 agonist – human TAAR1 agonists, primary screen, Fluo-8 calcium fluorescence, CHO RD-HGA16 cells; Trace amine-associated receptor 1 (Homo sapiens), Q96RJ0; vehicle wells 0%, saturating PEA agonist 100%; activation, % at 3 µM; 360,000 compounds, 0.99% hits; AID 624467, 2012;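 active means activation above the mean activation of all test compounds in the run plus 3 SD, cut at about 38% in these data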
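Repeats: no replicates (n 1) | Material: CHO-derived RD-HGA16 cells with stable Gα16 and human TAAR1 | Technique: Kinetic Fluo-8 calcium fluorescence | Schedule: 17-24 h seeding, 75 min 37 °C dye, 30 min RT | Evaluation: % activation from peak over basal fluorescence ratio, DMSO-to-PEA scaled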
TAAR1 antag – human TAAR1 antagonists, primary screen, Fluo-8 calcium fluorescence, CHO RD-HGA16 cells | Trace amine-associated receptor 1 (Homo sapiens), Q96RJ0 | antagonist | inhibition, % at 3 µM | 360,000 compounds, 1.5% hits;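 active means inhibition above a per-plate cutoff, the mean inhibition of test compounds on that plate plus 3 SD, cut at about 49% in these data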;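 further: 0% = DMSO plus EC80 beta-PEA response and 100% = DMSO alone without agonist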
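Assay system: CHO-derived RD-HGA16 cells stably expressing human TAAR1 plus Gα16. Timing: 140 s kinetic read after compound, 140 s after agonist. Technique: kinetic Fluo-8 calcium fluorescence measurement. Measure: % inhibition of agonist calcium response.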
OX1R antag-1 – antagonists of human orexin 1 receptor (OX1R); OX1R-expressing cells, FRET antagonist read-out; Orexin/Hypocretin receptor type 1 (Homo sapiens), O43613; 330,000 compounds, 1.8% hits; inhibition, % at 6.6 µM; AID 485270, 2010; in the data active means inhibition mostly above about 38%, no sharp cut-off; inactive means mostly below about 40%;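 further: 0% = agonist challenge alone and 100% = reference antagonist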
Target sequence (O43613 whole entry, looked up): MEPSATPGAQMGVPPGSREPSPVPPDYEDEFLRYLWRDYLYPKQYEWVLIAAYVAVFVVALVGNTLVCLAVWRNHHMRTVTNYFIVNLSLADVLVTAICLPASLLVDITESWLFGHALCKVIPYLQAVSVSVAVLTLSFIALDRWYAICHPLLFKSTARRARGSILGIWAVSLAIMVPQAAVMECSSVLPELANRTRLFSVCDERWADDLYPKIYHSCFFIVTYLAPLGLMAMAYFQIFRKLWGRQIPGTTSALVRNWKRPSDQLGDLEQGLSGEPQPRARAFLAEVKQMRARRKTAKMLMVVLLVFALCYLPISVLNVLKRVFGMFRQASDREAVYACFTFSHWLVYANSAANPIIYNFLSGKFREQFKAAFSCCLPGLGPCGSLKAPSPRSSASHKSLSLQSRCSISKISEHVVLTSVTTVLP
GalR3 antag – GalR3 antagonists in HEK293 cells, primary screen, cell-based, fluorescence readout. AID 651719, 2012. HEK293 GalR3-CNG cAMP membrane potential fluorescence; galR3 body fused to GalR1 C-terminus. Galanin receptor type 3 (Homo sapiens), O60755. 360,000 compounds, 0.44% hits. inhibition, % at 3 µM;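 active means inhibition above the screen-wide average plus 3 SD, cut at about 13% in these data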;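 further: forskolin and galanin both at EC90 stimulate the cells; cAMP rise reported by CNG channel membrane potential dye signal; 0% = forskolin plus galanin with DMSO and 100% = forskolin alone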
Target sequence (O60755 1-299 limits assumed): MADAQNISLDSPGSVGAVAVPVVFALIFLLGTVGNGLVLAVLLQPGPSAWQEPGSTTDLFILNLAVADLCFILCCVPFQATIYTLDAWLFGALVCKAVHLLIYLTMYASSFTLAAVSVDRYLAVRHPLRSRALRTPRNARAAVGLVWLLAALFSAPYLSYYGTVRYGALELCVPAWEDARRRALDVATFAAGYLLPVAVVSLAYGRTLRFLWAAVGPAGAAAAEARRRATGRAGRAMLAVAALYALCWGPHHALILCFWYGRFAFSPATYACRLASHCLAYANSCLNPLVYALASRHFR
OX1R antag-2 – OX1R (HCRTR1) antagonists, primary screen, fluorescence, CHO/OX1R cells, Fluo-8 calcium, orexin A; Orexin/Hypocretin receptor type 1 (Homo sapiens), O43613; Fluo-8 calcium fluorescence; inhibition, % at 5 µM; 330,000 compounds, 0.43% hits; AID 434989, 2010;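 active means inhibition above its plate's threshold, mean inhibition of all tested compounds on the plate plus 3 SD, cut at about 37% in these data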;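 further: 0% = orexin A challenge wells and 100% = SB-334867-A antagonist wells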
CHO parental Ca – ATP-evoked calcium signal inhibitors, parental CHO, primary screen, counter-screen for OX1R antagonist project, cell-based, fluorescence, Fluo-8 calcium dye | parental CHO-K1, ATP-induced calcium, Fluo-8 fluorescence | inhibition, % at 5.6 µM | AID 463079, 2010 | 330,000 compounds, 0.63% hits;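 active means inhibition above that plate's mean sample inhibition plus 3 SD, cut at about 26% in these data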;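 further: 0% = ATP-challenged DMSO wells and 100% = DMSO wells without ATP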
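test system = CHO parental line | reagent = ATP stimulus | measured by = intracellular calcium via Fluo-8 no-wash fluorescent dye | control set = ATP and no-ATP DMSO wells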
TAAR1 ag conf – human TAAR1 agonists, retest of hits, confirmation, Fluo-8 calcium fluorescence, CHO RD-HGA16 cells; activation, % at 3 µM; shares compounds with TAAR1 agonist; AID 651783, 2012; scaled: DMSO 0%, maximal phenethylamine 100%; 2,400 compounds, 82% hits;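 active means activation above a cutoff set at the run's mean compound activation plus 3 SD, cut at about 39% in these data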
Ga16 nonsel ag – nonselective calcium mobilization agonists, CHO-Ga16 cells, counter-screen for hTAAR1 agonist project, cell-based, fluorescence, CHO-Ga16 parental line | shares compounds with TAAR1 agonist | Fluo-8 calcium fluorescence; normalized to maximal ATP response, DMSO zero | 2,400 compounds, 50% hits | AID 651787, 2012 | activation, % at 3 µM;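 active means activation above the run cutoff, the mean activation over all tested wells plus 3 SD, cut at about 12% in these data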;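 further: 0% = DMSO wells and 100% = maximal ATP response on the peak over basal ratio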
TAAR1 desensitize – TAAR1 desensitization by agonist hits, confirmation, counter-screen for TAAR1 agonist project, cell-based, fluorescence, tachyphylaxis. AID 651951, 2012. inhibition, % at 3 µM. shares compounds with TAAR1 agonist. CHO RD-HGA16 hTAAR1, Fluo-8 calcium, beta-PEA response inhibition. 2,400 compounds, 46% hits;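 active means inhibition above the run cutoff, the mean inhibition of all test compounds plus 3 SD, cut at about 49% in these data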;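 further: beta-PEA stimulus applied at its EC80; loss of beta-PEA calcium signal after compound pretreatment read as receptor desensitization; 0% = DMSO with beta-PEA at EC80 and 100% = DMSO alone without agonist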
Ga16 nonsel ant – inhibition of ATP-evoked calcium response in CHO-Ga16 cells, counter-screen for TAAR1 agonist project, cell-based, fluorescence | AID 651952, 2012 | shares compounds with TAAR1 agonist | inhibition, % at 3 µM | 2,400 compounds, 39% hits | CHO-Ga16 ATP-induced calcium, Fluo-8 fluorescence;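 active means inhibition above the plate's mean compound inhibition plus 3 SD, computed per plate, cut at about 22% in these data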;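 further: 0% = EC80 ATP with DMSO and 100% = DMSO wells without ATP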
* marks the source's active call; other numbers are inactive results; . = no result shown.

SMILES	TAAR1 agonist	TAAR1 antag	OX1R antag-1	GalR3 antag	OX1R antag-2	CHO parental Ca	TAAR1 ag conf	Ga16 nonsel ag	TAAR1 desensitize	Ga16 nonsel ant
CCOC(=O)c1cn(Cc2ccccc2)c(C(=O)OC(C)(C)C)c1O	82.1*	68.1*	29.8	-2.7	-28.3	-24.4	72.5*	55.7*	70.4*	56.8*
CC1CC(C)CN(C(=O)c2cccc(S(=O)(=O)NCc3ccccc3)c2)C1 (configuration not stated)	57.9*	3.8	14.0	-3.7	-11.3	-19.9	50.4*	2.5	13.6	14.5
COCCOC(=O)c1[nH]c2c(c1C)C(=O)CC(c1cc(OC)c(OC)c(OC)c1)C2 (configuration not stated)	4.1	23.8	-3.0	-9.1	-23.5	1.5	.	.	.	.
O=C(Nc1ncc(S(=O)(=O)c2ccc([N+](=O)[O-])cc2)s1)c1cccc2ccccc12	128.0*	94.5*	-4.4	-0.7	35.0	32.5	128.7*	87.6*	105.3*	79.2*
CCOc1ccc(NC(=O)N2CCc3ccccc3C2)cc1	50.7*	-3.2	7.7	-5.2	-15.6	-0.5	54.2*	-0.4	12.3	12.3
Cc1ccc(NC(=O)/C=C/c2cccc(C(F)(F)F)c2)cc1	-2.1	10.7	13.2	-2.5	-21.5	-5.8	.	.	.	.
CCCCN1Cc2cc(C(=O)c3cc(F)ccc3O)cnc2NC1=O	82.1*	9.0	9.0	2.7	-29.4	-3.1	53.1*	23.8*	25.0	16.2
COc1ccc(NC(=O)N(Cc2cc3ccc(OC)cc3[nH]c2=O)CC2CCCO2)cc1 (configuration not stated)	14.9	9.8	5.7	-0.4	-18.5	-20.4	.	.	.	.
COc1ccc(Cl)cc1Cn1c(C)c(C(=O)NCc2ccc(C#N)cc2)sc1=O	67.6*	76.5*	.	-4.2	.	.	74.3*	37.4*	74.4*	49.7*
COc1cccc(C(O)C2OC(=O)c3ccccc32)c1OC (configuration not stated)	-0.2	5.6	8.7	1.6	-7.7	3.1	.	.	.	.
O=C(Cc1ccc(Cl)c(Cl)c1)Nc1ccccc1N1CCOCC1	3.9	18.3	17.4	-4.7	-37.3	-25.2	.	.	.	.
Nc1nc2c(ncn2[C@@H]2O[C@H](C(=O)NCCCc3ccccc3)[C@@H](O)[C@H]2O)c(=O)[nH]1	56.3*	-13.6	.	-6.9	.	.	69.0*	-0.8	10.4	6.8
CC(C)n1cc(/C=C/c2cc[n+](C)cc2)c2ccccc21	35.7	4.6	.	-8.9	.	.	.	.	.	.
Cc1cc(C)c2cc3c(N)c(C(=O)N4CCc5ccccc5C4)sc3nc2c1	78.0*	11.5	16.8	-5.9	-21.3	5.2	55.8*	12.3*	39.9	39.4*
COc1ccc(CC(N)c2csc(Nc3cc(Oc4ccccc4)ncn3)n2)cc1 (configuration not stated)	55.6*	34.7	.	-8.3	.	.	58.3*	31.5*	52.1*	42.2*
ClC(=C\c1ccccc1)/C=N/N1CCN(c2ccccn2)CC1	8.8	23.6	-1.6	0.2	-22.7	-17.9	.	.	.	.
O=c1ccnc(NCCc2ccccc2)[nH]1	.	.	1.8	2.0	-17.7	-15.4	.	2.1	.	6.4
O=C(N[C@@H](Cc1cccnc1)C(=O)N1CCC[C@H]1C(=O)NCc1ccccc1)c1ccccc1	0.1	3.7	.	-7.6	.	.	.	.	.	.
CC1(c2ccc(Cl)cc2)NC(=O)N(CC(=O)N2CCc3ccccc32)C1=O (configuration not stated)	96.9*	72.7*	-2.1	-6.4	21.0	-3.0	114.0*	74.2*	77.0*	55.1*
Cn1c(=O)c(NCCc2ccccc2)c2c3c(cccc31)C(=O)c1ccccc1-2	407.3*	103.7*	75.8	-5.2	108.4*	100.5*	346.4*	305.1*	103.3*	95.4*
Cc1ccc2c(c1)[C@H]1[C@H](CO2)[C@H](c2ccccc2)[C@]2(C)C(=O)N(Cc3ccc(F)cc3)CC(=O)N12	61.5*	34.1	11.4	-7.3	33.9	-16.5	28.8	19.0*	17.0	19.1
CCOC(=O)Cn1c(=N)n(CCOc2ccc3ccccc3c2)c2ccccc21	57.5*	10.8	5.8	-9.7	-8.4	-4.0	56.7*	26.1*	50.9*	40.7*
COc1ccc(C)cc1NC(=S)N1CC(C)OC(C)C1 (configuration not stated)	25.4	-36.4	0.6	0.9	-12.0	-5.5	.	.	.	.
CCN(CC)CCN(C)C(=O)c1[nH]c(C(F)(F)F)nc1-c1ccccc1	2.2	-13.6	.	-6.9	.	.	.	.	.	.
NC(Cc1ccc(C(F)(F)F)cc1)c1csc(Nc2nccc(C(F)(F)F)n2)n1 (configuration not stated)	60.6*	41.4	.	2.3	.	.	43.0*	19.5*	40.2	22.8*
CCOc1ccc(CNC(=O)CCC(=O)n2nc(C)c3ccccc32)cc1	0.8	-31.1	9.7	-0.6	-13.3	-8.9	.	.	.	.
Cc1cc(Nc2ccc(Cl)cc2)nc(N)n1	52.7*	15.6	16.6	-5.4	-10.0	-4.5	61.0*	1.4	36.6	6.5
Cc1ccc(C(=O)Nn2c(O)c(C=C3N=c4ccccc4=N3)sc2=S)cc1	53.6*	34.9	13.9	-3.1	-28.1	-2.2	51.8*	3.1	59.0*	22.6*
O=c1[nH]c(=O)n(C2OC(CO)C(O)C2O)cc1N1CCOCC1 (configuration not stated)	1.1	-16.0	.	-4.5	.	.	.	.	.	.
Cc1ccc(S(=O)(=O)NC2=NCN(CCc3ccccc3)CN2)cc1	64.2*	2.8	15.2	-0.1	-5.8	7.4	43.3*	0.3	1.5	8.0

Screening results deposited in PubChem BioAssay by The Scripps Research Institute Molecular Screening Center.
